# From PMC3596460 (Nuclear medicine and biology, 2013)
# Where two headings read alike, the source gives them in different places.
# Experiments:
# [1] = test system: norepinephrine transporter (NET); settings: isolated rat heart, cited from earlier work
# [2] = biological target: T1, human norepinephrine transporter (hNET) (Homo sapiens, UniProt P23975); experiment: Saturation transport kinetics assays with intact C6-hNET cells; format: cell-based; settings: for Km / Vmax: intact C6-hNET cells, 5 min, 37 °C, mean ± SD, n = 4 or 5
# [3] = test system: norepinephrine transporter (NET); experiment: NET transport kinetics / neuronal uptake in isolated perfused rat hearts; settings: isolated rat heart, ratio of Vmax and Km estimates
# [4] = biological target: T1, human norepinephrine transporter (hNET); experiment: Competitive inhibition of [^3H]mazindol binding to C6-hNET cell membranes
# Method in brief: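 Rat C6 glioma cells stably expressing human NET were Dounce-homogenized, and membranes were pelleted at 100,000 × g and resuspended in 50 mM Tris, 120 mM NaCl, 5 mM KCl, pH 7.4. Each assay used 70–100 μg protein. Radioligand was [3H]mazindol, with desipramine defining nonspecific binding. Ten inhibitor concentrations were run in quadruplicate and normalized to % specific binding. A one-site competition fit gave IC50, converted to Ki by Cheng-Prusoff using the mean saturation KD.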
# [5] = earlier studies, reference not given; cited from earlier work
# [6] = biological target: T1, human norepinephrine transporter (hNET); experiment: Saturation binding assays with [^3H]mazindol and C6-hNET membranes; settings: C6-hNET cell membranes, n = 4
# Method in brief: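 The membranes were C6-hNET cell membranes, 100,000 × g pellets in 50 mM Tris/120 mM NaCl/5 mM KCl, pH 7.4, from different batches. Protein was measured by Lowry with BSA standards. Eight [3H]mazindol concentrations (0.25–25 nM) were tested, with specific binding in triplicate at each. A one-site binding nonlinear fit gave KD (nM) and Bmax (fmol/mg protein).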
# [7] = [^3H]mazindol, homogenized C6-hNET cell membranes, Cheng-Prusoff, mean ± SD, n = 4 or 5
# T1 sequence (P23975 whole entry, the tested form may be a part): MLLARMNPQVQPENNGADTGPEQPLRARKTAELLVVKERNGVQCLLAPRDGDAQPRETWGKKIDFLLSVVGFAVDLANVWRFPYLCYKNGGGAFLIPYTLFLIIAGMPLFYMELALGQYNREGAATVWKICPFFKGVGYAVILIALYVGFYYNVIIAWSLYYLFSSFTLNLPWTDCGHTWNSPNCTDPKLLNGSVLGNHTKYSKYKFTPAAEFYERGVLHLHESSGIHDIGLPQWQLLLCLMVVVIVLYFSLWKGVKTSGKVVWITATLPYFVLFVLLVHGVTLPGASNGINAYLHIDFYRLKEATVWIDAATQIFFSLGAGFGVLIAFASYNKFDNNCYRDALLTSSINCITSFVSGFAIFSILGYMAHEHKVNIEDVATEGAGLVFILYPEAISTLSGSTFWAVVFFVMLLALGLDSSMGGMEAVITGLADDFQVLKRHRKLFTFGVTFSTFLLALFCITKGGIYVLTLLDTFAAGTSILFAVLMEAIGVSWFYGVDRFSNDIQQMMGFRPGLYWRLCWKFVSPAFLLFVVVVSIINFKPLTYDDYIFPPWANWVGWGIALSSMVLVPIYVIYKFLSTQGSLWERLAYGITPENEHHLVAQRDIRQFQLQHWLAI
molecule,measurement,setting,value
"NC(N)=NCc1cccc(Br)c1 [MBBG, [^76Br]-meta-bromobenzylguanidine]",Km,[1]; ref Raffel et al. [16],0.11 ± 0.03 µM
[^3H]dopamine [DA],Km,[2],0.24 ± 0.04 µM
same,Vmax,[2],2.91 ± 0.47 pmol/min/mg protein
same,Vmax/Km ratio,[3]; ref Hellmann et al. [11],2.10 ml/min/g wet
same,Km,[1]; ref Hellmann et al. [11],0.69 µM
same,Vmax,[1]; ref Hellmann et al. [11],1.45 nmol/min/g wet
"CNC[C@H](O)c1ccc(O)c(O)c1 [EPI, [^11C]-(−)-epinephrine]",Ki,[4],68.4 ± 7.6 µM
same,Km increase relative to NE,"[2]; C6-hNET cells, comparator NE",11 fold
same,log P,[5],−1.30
"N=C(N)NCCc1ccc(O)cc1 [PHPG, [^11C]para-hydroxyphenethylguanidine]",Ki,[4]; [7],1.9 ± 0.2 µM
same,Km,[2],0.52 ± 0.06 µM
"N=C(N)NCCc1cccc(O)c1 [MHPG, [^11C]meta-hydroxyphenethylguanidine]",Ki,[4]; [7],4.9 ± 0.5 µM
same,Km,[2],0.73 ± 0.2 µM
"N=C(N)NCCc1cc(O)ccc1F [6F-MHPG, [^11C]6-fluoro-meta-hydroxyphenethylguanidine]",Ki,[4]; [7],17.7 ± 0.5 µM
same,Km,[2],2.86 ± 0.43 µM
"N=C(N)NCc1cccc(I)c1 [MIBG, [^131I]metaiodobenzylguanidine]",Km,[1]; ref DeGrado et al. [15],0.052 µM
"NC[C@H](O)c1ccc(O)c(O)c1 [NE, [^3H]-(−)-norepinephrine]",Km,[1]; ref Iversen [14],0.27 µM
same,Vmax,[1]; ref Iversen [14],1.18 ± 0.12 nmol/min/g wet
"N=[11C](N)NCCc1ccc(O)cc1 [PHPG, [^11C]para-hydroxyphenethylguanidine]",Vmax,[2],3.31 ± 0.40 pmol/min/mg protein
"N=C(N)NCC(O)c1cccc(O)c1 (single isomer, unassigned; (-)) [GMO, (−)-N-[^11C]guanyl-meta-octopamine]",Ki,[4]; [7],20.3 ± 2.5 µM
same,Km,[2],4.43 ± 0.31 µM
"N=[11C](N)NCCc1cc(O)ccc1F [6F-MHPG, [^11C]6-fluoro-meta-hydroxyphenethylguanidine]",Km increase relative to MHPG,"[2]; C6-hNET cells, comparator MHPG",~ 5 fold
same,Vmax decrease relative to MHPG,"[2]; C6-hNET cells, comparator MHPG",~ 50%
same,Vmax/Km as percentage of the value for MHPG,"[2]; C6-hNET cells, comparator MHPG",~ 12%
same,Vmax,[2],4.06 ± 0.66 pmol/min/mg protein
"N=[11C](N)NCC(O)c1cccc(O)c1 (single isomer, unassigned; (-)) [GMO, (−)-N-[^11C]guanyl-meta-octopamine]",Km increase relative to MHPG,"[2]; C6-hNET cells, comparator MHPG",6 fold
same,Vmax decrease relative to MHPG,"[2]; C6-hNET cells, comparator MHPG",30%
same,Vmax/Km ratio slower than for MHPG,"[2]; C6-hNET cells, comparator MHPG",~ 9 times slower
same,Vmax,[2],5.57 ± 0.30 pmol/min/mg protein
"OC1(c2ccc(Cl)cc2)c2ccccc2C2=NCCN21 (stereo not drawn) [[^3H]mazindol, [4′-^3H]Mazindol]",Bmax,[6],457 ± 31 fmol/mg protein
same,Kd,[6],0.0012 µM
"NC(N)=NCc1cccc([76Br])c1 [MBBG, [^76Br]-meta-bromobenzylguanidine]",Vmax/Km ratio,[3]; ref Raffel et al. [16],3.0 ± 1.2 ml/min/g wet
same,Vmax,[1]; ref Raffel et al. [16],0.33 ± 0.10 nmol/min/g wet
"N=C(N)NCc1cccc([131I])c1 [MIBG, [^131I]metaiodobenzylguanidine]",Vmax/Km ratio,[3]; ref DeGrado et al. [15],4.4 ml/min/g wet
same,Vmax,[1]; ref DeGrado et al. [15],0.23 nmol/min/g wet
"N=C(N)NCCc1ccc(F)c(O)c1 [4F-MHPG, [^11C]4-fluoro-meta-hydroxyphenethylguanidine]",Ki,[4]; [7],5.6 ± 0.5 µM
same,Km increase relative to MHPG,"[2]; C6-hNET cells, comparator MHPG",5 fold
same,Km,[2],2.57 ± 0.35 µM
same,Vmax,[2],7.46 ± 0.64 pmol/min/mg protein
[^11C]-(−)-meta- hydroxyephedrine,Ki,[4]; [7],43.2 ± 1.8 µM
same,Km,[2],0.48 ± 0.08 µM
same,Vmax,[2],5.43 ± 0.71 pmol/min/mg protein
same,log P,[5],0.3
"N=[11C](N)NCCc1cccc(O)c1 [MHPG, [^11C]meta-hydroxyphenethylguanidine]",Vmax relative to PHPG,"[2]; C6-hNET cells, comparator PHPG",2.4 times higher
same,Vmax,[2],7.83 ± 1.73 pmol/min/mg protein
